Laboratory results as given in article PMC4220649 (Blood Cancer Journal, 2014).
Entries after “also recorded” stand apart in the source; their conditions may differ. Read-outs that look alike come from different tables or passages of the source.

Tested on: patients with relapsed/refractory lymphoma
Type: in vivo, human
Details: for Drug-related AE: Skin/SC tissue disorders / Drug-related grade ⩾3 AE: Skin/SC tissue disorders: MedDRA SOC
How it was run: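 Open-label phase 1 in patients with relapsed/refractory lymphoma after ⩾2 prior therapies. Dosing started at one patient per level with doubling from 0.125 to 1.0 mg/m2, then followed a 3+3 schema up to 3.11 mg/m2. DLTs were assessed in cycle 1, and AEs were graded by NCI-CTCAE v3.0.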

With `CC(C)C[C@H](NC(=O)CNC(=O)c1cc(Cl)ccc1Cl)B(O)O` [ixazomib] the “DLTs in cycle 1” value (1.76 mg/m^2 cohort) was “one grade 4 neutropenia”, the “DLTs in cycle 1” value (2.34 mg/m^2 cohort) was “DLTs occurred in one of six DLT-evaluable patients” and the “DLTs in cycle 1” value (3.11 mg/m^2 cohort) was “two DLTs occurred in four DLT-evaluable patients”. The “Patients who reported DLTs” value (DLT-evaluable population, 28 patients) was “Four”, the “MTD (maximum tolerated dose)” value (IV, days 1, 8 and 15 of 28-day cycles) was 2.34 mg/m^2 and the “Drug-related AE: Skin/SC tissue disorders” value (all doses, Total (n=30)) was 8 (27) n (%). The “Drug-related grade ⩾3 AE: Skin/SC tissue disorders” value (all doses, Total (n=30)) was 2 (7) n (%), the “Drug-related AE: Skin/SC tissue disorders” value (dose 1.4 mg/m^2 (n=4)) was 1 n and the “Drug-related grade ⩾3 AE: Skin/SC tissue disorders” value (dose 1.4 mg/m^2 (n=4)) was 0 n. For the same compound, the “Drug-related AE: Skin/SC tissue disorders” value (dose 1.76 mg/m^2 (n=7)) was 2 n, the “Drug-related grade ⩾3 AE: Skin/SC tissue disorders” value (dose 1.76 mg/m^2 (n=7)) was 0 n and the “Drug-related AE: Skin/SC tissue disorders” value (dose 2.34 mg/m^2 (n=10)) was 4 n. The “Drug-related grade ⩾3 AE: Skin/SC tissue disorders” value (dose 2.34 mg/m^2 (n=10)) was 1 n, the “Drug-related AE: Skin/SC tissue disorders” value (dose 3.11 mg/m^2 (n=5)) was 0 n and the “Drug-related grade ⩾3 AE: Skin/SC tissue disorders” value (dose 3.11 mg/m^2 (n=5)) was 0 n. The “Drug-related AE: Skin/SC tissue disorders” value (dose 0.125–1.0 mg/m^2 (n=4)) was 1 n, the “Drug-related grade ⩾3 AE: Skin/SC tissue disorders” value (dose 0.125–1.0 mg/m^2 (n=4)) was 1 n and the “Patients with grade ⩾3 neutropenia who required growth factor support” value (all doses) was 2/6. The “Patients with grade ⩾3 thrombocytopenia who required platelet transfusions” value (all doses) was 0/4, the “Drug-related AE: Abdominal pain” value (all doses, Total (n=30)) was 5 (17) n (%) and the “Drug-related AE: Any AE” value (all doses, Total (n=30)) was 30 (100) n (%). The “Drug-related AE: Arthralgia” value (all doses, Total (n=30)) was 3 (10) n (%), the “Drug-related AE: Chills” value (all doses, Total (n=30)) was 4 (13) n (%) and the “Drug-related AE: Constipation” value (all doses, Total (n=30)) was 3 (10) n (%). The “Drug-related AE: Cough” value (all doses, Total (n=30)) was 4 (13) n (%), the “Drug-related AE: Decreased appetite” value (all doses, Total (n=30)) was 6 (20) n (%) and the “Drug-related AE: Decreased platelet count” value (all doses, Total (n=30)) was 3 (10) n (%). For the same compound, the “Drug-related AE: Diarrhea” value (all doses, Total (n=30)) was 10 (33) n (%), the “Drug-related AE: Dysgeusia” value (all doses, Total (n=30)) was 4 (13) n (%) and the “Drug-related AE: Fatigue” value (all doses, Total (n=30)) was 13 (43) n (%). For the same compound, the “Drug-related AE: Headache” value (all doses, Total (n=30)) was 6 (20) n (%), the “Drug-related AE: Hypokalemia” value (all doses, Total (n=30)) was 4 (13) n (%) and the “Drug-related AE: Lymphopenia” value (all doses, Total (n=30)) was 4 (13) n (%). The “Drug-related AE: Nausea” value (all doses, Total (n=30)) was 8 (27) n (%), the “Drug-related AE: Neutropenia” value (all doses, Total (n=30)) was 6 (20) n (%) and the “Drug-related AE: Oral herpes” value (all doses, Total (n=30)) was 4 (13) n (%). For the same compound, the “Drug-related AE: Pain in extremity” value (all doses, Total (n=30)) was 3 (10) n (%), the “Drug-related AE: Paresthesia” value (all doses, Total (n=30)) was 3 (10) n (%) and the “Drug-related AE: Peripheral edema” value (all doses, Total (n=30)) was 4 (13) n (%). For the same compound, the “Drug-related AE: Pyrexia” value (all doses, Total (n=30)) was 5 (17) n (%), the “Drug-related AE: Thrombocytopenia” value (all doses, Total (n=30)) was 8 (27) n (%) and the “Drug-related AE: Vomiting” value (all doses, Total (n=30)) was 8 (27) n (%). The “Drug-related grade ⩾3 AE: Any grade ⩾3 AE” value (all doses, Total (n=30)) was 14 (47) n (%), the “Drug-related grade ⩾3 AE: Dehydration” value (all doses, Total (n=30)) was 2 (7) n (%) and the “Drug-related grade ⩾3 AE: Diarrhea” value (all doses, Total (n=30)) was 3 (10) n (%). The “Drug-related grade ⩾3 AE: Lymphopenia” value (all doses, Total (n=30)) was 2 (7) n (%), the “Drug-related grade ⩾3 AE: Neutropenia” value (all doses, Total (n=30)) was 6 (20) n (%) and the “Drug-related grade ⩾3 AE: Thrombocytopenia” value (all doses, Total (n=30)) was 4 (13) n (%). The “AEs of Skin and subcutaneous tissue disorders (MedDRA System Organ Class), patients” value (all doses, n=30) was 27%, the “Drug-related AE: diarrhea, patients” value (all doses, n=30) was 33% and the “Drug-related AE: fatigue, patients” value (all doses, n=30) was 43%. For the same compound, the “Drug-related AE: nausea, patients” value (all doses, n=30) was 27%, the “Drug-related AE: thrombocytopenia, patients” value (all doses, n=30) was 27% and the “Drug-related AE: vomiting, patients” value (all doses, n=30) was 27%. For the same compound, the “Drug-related grade ⩾3 AE: diarrhea, patients” value (all doses, n=30) was 10%, the “Drug-related grade ⩾3 AE: neutropenia, patients” value (all doses, n=30) was 20% and the “Drug-related grade ⩾3 AE: thrombocytopenia, patients” value (all doses, n=30) was 13%. For the same compound, the “Drug-related rash, patients” value (all doses, n=30) was 17%, the “Grade ⩾3 PN” value (all doses, n=30) was “no grade ⩾3 events were reported; also recorded: no patient had grade ⩾3 PN” and the “Patients who experienced serious AEs” value (all doses, n=30) was “Eight”. The “Patients with drug-related grade ⩾3 AEs” value (all doses, n=30) was 47%, the “Discontinuation of ixazomib due to AEs” value (all doses, n=30, data cut-off 1 March 2013) was 10% and the “Patients with grade ⩾3 AEs” value (all-cause, all doses, n=30) was 73%. For the same compound, the “Drug-related AE: Abdominal pain” value (dose 1.4 mg/m^2 (n=4)) was 0 n, the “Drug-related AE: Any AE” value (dose 1.4 mg/m^2 (n=4)) was 4 n and the “Drug-related AE: Arthralgia” value (dose 1.4 mg/m^2 (n=4)) was 0 n. The “Drug-related AE: Chills” value (dose 1.4 mg/m^2 (n=4)) was 0 n, the “Drug-related AE: Constipation” value (dose 1.4 mg/m^2 (n=4)) was 0 n and the “Drug-related AE: Cough” value (dose 1.4 mg/m^2 (n=4)) was 0 n. The “Drug-related AE: Decreased appetite” value (dose 1.4 mg/m^2 (n=4)) was 1 n, the “Drug-related AE: Decreased platelet count” value (dose 1.4 mg/m^2 (n=4)) was 0 n and the “Drug-related AE: Diarrhea” value (dose 1.4 mg/m^2 (n=4)) was 0 n. The “Drug-related AE: Dysgeusia” value (dose 1.4 mg/m^2 (n=4)) was 1 n, the “Drug-related AE: Fatigue” value (dose 1.4 mg/m^2 (n=4)) was 2 n and the “Drug-related AE: Headache” value (dose 1.4 mg/m^2 (n=4)) was 0 n. For the same compound, the “Drug-related AE: Hypokalemia” value (dose 1.4 mg/m^2 (n=4)) was 0 n, the “Drug-related AE: Lymphopenia” value (dose 1.4 mg/m^2 (n=4)) was 1 n and the “Drug-related AE: Nausea” value (dose 1.4 mg/m^2 (n=4)) was 1 n. The “Drug-related AE: Neutropenia” value (dose 1.4 mg/m^2 (n=4)) was 1 n, the “Drug-related AE: Oral herpes” value (dose 1.4 mg/m^2 (n=4)) was 1 n and the “Drug-related AE: Pain in extremity” value (dose 1.4 mg/m^2 (n=4)) was 0 n. For the same compound, the “Drug-related AE: Paresthesia” value (dose 1.4 mg/m^2 (n=4)) was 1 n, the “Drug-related AE: Peripheral edema” value (dose 1.4 mg/m^2 (n=4)) was 0 n and the “Drug-related AE: Pyrexia” value (dose 1.4 mg/m^2 (n=4)) was 0 n. For the same compound, the “Drug-related AE: Thrombocytopenia” value (dose 1.4 mg/m^2 (n=4)) was 2 n, the “Drug-related AE: Vomiting” value (dose 1.4 mg/m^2 (n=4)) was 0 n and the “Drug-related grade ⩾3 AE: Any grade ⩾3 AE” value (dose 1.4 mg/m^2 (n=4)) was 3 n. For the same compound, the “Drug-related grade ⩾3 AE: Dehydration” value (dose 1.4 mg/m^2 (n=4)) was 0 n, the “Drug-related grade ⩾3 AE: Diarrhea” value (dose 1.4 mg/m^2 (n=4)) was 0 n and the “Drug-related grade ⩾3 AE: Lymphopenia” value (dose 1.4 mg/m^2 (n=4)) was 0 n. The “Drug-related grade ⩾3 AE: Neutropenia” value (dose 1.4 mg/m^2 (n=4)) was 1 n, the “Drug-related grade ⩾3 AE: Thrombocytopenia” value (dose 1.4 mg/m^2 (n=4)) was 1 n and the “Drug-related AE: Abdominal pain” value (dose 1.76 mg/m^2 (n=7)) was 1 n. The “Drug-related AE: Any AE” value (dose 1.76 mg/m^2 (n=7)) was 7 n, the “Drug-related AE: Arthralgia” value (dose 1.76 mg/m^2 (n=7)) was 0 n and the “Drug-related AE: Chills” value (dose 1.76 mg/m^2 (n=7)) was 2 n. The “Drug-related AE: Constipation” value (dose 1.76 mg/m^2 (n=7)) was 0 n, the “Drug-related AE: Cough” value (dose 1.76 mg/m^2 (n=7)) was 2 n and the “Drug-related AE: Decreased appetite” value (dose 1.76 mg/m^2 (n=7)) was 1 n. The “Drug-related AE: Decreased platelet count” value (dose 1.76 mg/m^2 (n=7)) was 1 n, the “Drug-related AE: Diarrhea” value (dose 1.76 mg/m^2 (n=7)) was 3 n and the “Drug-related AE: Dysgeusia” value (dose 1.76 mg/m^2 (n=7)) was 2 n. For the same compound, the “Drug-related AE: Fatigue” value (dose 1.76 mg/m^2 (n=7)) was 4 n, the “Drug-related AE: Headache” value (dose 1.76 mg/m^2 (n=7)) was 2 n and the “Drug-related AE: Hypokalemia” value (dose 1.76 mg/m^2 (n=7)) was 1 n. The “Drug-related AE: Lymphopenia” value (dose 1.76 mg/m^2 (n=7)) was 0 n, the “Drug-related AE: Nausea” value (dose 1.76 mg/m^2 (n=7)) was 3 n and the “Drug-related AE: Neutropenia” value (dose 1.76 mg/m^2 (n=7)) was 1 n. The “Drug-related AE: Oral herpes” value (dose 1.76 mg/m^2 (n=7)) was 1 n and the “Drug-related AE: Pain in extremity” value (dose 1.76 mg/m^2 (n=7)) was 0 n.
